Assay [1] deals with T1, Potassium-transporting ATPase (Sus scrofa) (UniProt P18434+P19156). Put plainly: Inhibition of K+ -stimulated gastric ATPase activity was measured using lyophilized gastric vesicles at pH 7 at 100. In kind it is tissue-based. The settings on record: Stomach; concentration not given here. Put shortly: (§1)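 K+-stimulated ATPase activity was measured in lyophilized (permeabilized) gastric vesicles at pH 7. The value is an IC50, or percent inhibition at the stated concentration where no IC50 could be determined.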

Assay [2] has as its target T1, Potassium-transporting ATPase (Sus scrofa). Put plainly: (§2) Inhibition of K+ -stimulated gastric ATPase activity was measured using lyophilized gastric vesicles at pH 7. In kind it is tissue-based. Particulars: Stomach; concentration not given here. The gist of the method:
as §1

Assay [3] has as its system Canis familiaris. Put plainly: Mean percent peak inhibition of histamine-stimulated gastric acid secretion in the heidenhain pouch dog following a single dose of 4 umol/kg through oral administration. In kind it is functional. The settings on record: Canis lupus familiaris, Stomach.
Assay [4] has as its system Canis familiaris. The assay can be described thus: Mean percent peak inhibition of histamine-stimulated gastric acid secretion in the heidenhain pouch dog following a single dose of 1 umol/kg through iv administration. Format: functional. The settings on record: Canis lupus familiaris, Stomach.
The target of assay [5] is Potassium-transporting ATPase (Sus scrofa, UniProt P19156). Described as §2. Format: tissue-based, Stomach. Put shortly:
as §1

The target of assay [6] is T2, Potassium-transporting ATPase (Rattus norvegicus) (UniProt P09626+P18598). The assay can be described thus: (§3) Inhibition of pentagastrin-stimulated gastric acid secretion in the anesthetized rat after iv administration. Format: functional, organism-based. Particulars: Stomach. The gist of the method:
(§4)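 Anesthetized, lumen-perfused rats were given pentagastrin to stimulate gastric acid secretion, and compounds were given iv. The value is an ED50 (µmol/kg iv) with 95% confidence limits, or percent inhibition ± SEM at a single 10 µmol/kg iv dose.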

Assay [7] concerns the target T1, Potassium-transporting ATPase (Sus scrofa). Described as §2. In kind it is tissue-based. Also noted: concentration or dose not given beside the values. The settings on record: Stomach; concentration not given here. Put shortly: as §1
The target in assay [8] is T2, Potassium-transporting ATPase (Rattus norvegicus). Put plainly: Inhibition of pentagastrin-stimulated gastric acid secretion at a single dose of 10 umol/kg. The settings on record: Stomach. In kind it is functional. Put shortly: as §4
The test system of assay [9] is Rattus norvegicus. Put plainly: Inhibition of pentagastrin-stimulated gastric acid secretion in the anesthetized rat at a single dose of 10 umol/kg iv; Insoluble. Format: functional, organism-based. Particulars: Stomach. The gist of the method:
as §4

The target in assay [10] is T1, Potassium-transporting ATPase (Sus scrofa). Put plainly: Inhibition of K+ -stimulated gastric ATPase activity was measured using lyophilized gastric vesicles at pH 7 at 10. Format: tissue-based. The settings on record: Stomach; concentration not given here. The gist of the method:
as §1

Assay [11] deals with T3, Potassium-transporting ATPase (Sus scrofa, UniProt P18434+P19156). The assay is described as §2. Format: tissue-based, Stomach. The gist of the method: as §1
T3 sequence (P18434 whole entry): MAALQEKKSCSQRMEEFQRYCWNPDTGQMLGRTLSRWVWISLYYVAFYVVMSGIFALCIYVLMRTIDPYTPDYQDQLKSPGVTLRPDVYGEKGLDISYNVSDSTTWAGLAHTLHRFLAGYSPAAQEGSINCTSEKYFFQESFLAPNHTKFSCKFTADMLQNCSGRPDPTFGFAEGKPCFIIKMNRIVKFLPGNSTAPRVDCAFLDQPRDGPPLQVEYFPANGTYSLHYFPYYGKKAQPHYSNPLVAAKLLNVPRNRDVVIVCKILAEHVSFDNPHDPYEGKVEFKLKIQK
T3 sequence (P19156 whole entry): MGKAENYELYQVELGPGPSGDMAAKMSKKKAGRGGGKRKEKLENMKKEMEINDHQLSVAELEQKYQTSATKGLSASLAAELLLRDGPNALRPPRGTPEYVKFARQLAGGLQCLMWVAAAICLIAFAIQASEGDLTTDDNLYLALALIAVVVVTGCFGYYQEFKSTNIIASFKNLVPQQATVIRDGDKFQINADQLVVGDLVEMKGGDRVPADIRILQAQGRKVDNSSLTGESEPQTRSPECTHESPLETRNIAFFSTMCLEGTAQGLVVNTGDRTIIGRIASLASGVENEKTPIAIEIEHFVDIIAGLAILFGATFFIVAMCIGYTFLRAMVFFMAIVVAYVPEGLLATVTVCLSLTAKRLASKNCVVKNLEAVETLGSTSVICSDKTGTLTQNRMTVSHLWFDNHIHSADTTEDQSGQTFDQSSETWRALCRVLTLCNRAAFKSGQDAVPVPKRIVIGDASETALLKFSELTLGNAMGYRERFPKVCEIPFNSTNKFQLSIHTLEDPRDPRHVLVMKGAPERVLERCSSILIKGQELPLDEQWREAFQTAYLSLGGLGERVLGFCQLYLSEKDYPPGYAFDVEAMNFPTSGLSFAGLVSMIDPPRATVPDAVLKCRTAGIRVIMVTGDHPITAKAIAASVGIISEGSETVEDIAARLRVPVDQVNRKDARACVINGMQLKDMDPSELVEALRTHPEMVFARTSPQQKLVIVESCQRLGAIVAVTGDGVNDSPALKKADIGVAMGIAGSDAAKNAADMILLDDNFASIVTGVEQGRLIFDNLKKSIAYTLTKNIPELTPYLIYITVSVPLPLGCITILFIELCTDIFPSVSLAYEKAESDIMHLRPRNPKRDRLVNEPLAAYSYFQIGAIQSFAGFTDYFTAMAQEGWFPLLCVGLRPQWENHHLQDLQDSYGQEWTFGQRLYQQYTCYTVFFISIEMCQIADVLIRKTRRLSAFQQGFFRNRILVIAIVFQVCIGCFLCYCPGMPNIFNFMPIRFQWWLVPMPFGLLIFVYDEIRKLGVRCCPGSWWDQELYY
The test system of assay [12] is Rattus norvegicus. The assay can be described thus: Inhibition of pentagastrin-stimulated gastric acid secretion in the anesthetized rat, ED50 (umol/kg iv) with 95% confidence limits. In kind it is functional. The settings on record: Stomach. The gist of the method:
as §4

Assay [13] deals with T3, Potassium-transporting ATPase. The assay can be described thus: Inhibition of K+ -stimulated gastric ATPase activity was measured using lyophilized gastric vesicles at pH 7; Insoluble. Format: tissue-based, Stomach.
Assay [14] deals with Rattus norvegicus. The assay is described as §3. Format: functional, Stomach. The gist of the method: as §4

Chain of Potassium-transporting ATPase (Sus scrofa, UniProt P19156) (P18434 whole entry): as the sequence (P18434 whole entry) above
Chain of Potassium-transporting ATPase (Sus scrofa, UniProt P19156) (P19156 whole entry): as the sequence (P19156 whole entry) above

In [1], `CCCC(=O)c1cnc2cc(CO)ccc2c1Nc1ccccc1C` gave an inhibition of 44%.
The compound `CCCC(=O)c1cnc2c(OC)cccc2c1Nc1ccc(OC(=O)C(C)C)cc1C` came in with an inhibition in assay [2] of 44%. In the assay on Canis familiaris [3], the inhibition in vivo at 4 µmol/kg was determined as 25%.
Take `CCCC(=O)c1cnc2c(OC)cccc2c1Nc1c(C)cccc1C`: the inhibition in vivo at 1 µmol/kg with Canis familiaris [4] was 62%. Further, the IC50 in assay [5] stood at 1600 nM. Besides, the median effective dose (ED50) in assay [6] came to 5.24 µmol/kg. This compound also showed an inhibition in vivo at 4 µmol/kg in the assay on Canis familiaris [3] of 75%.
`CCCC(=O)c1cnc2c(OC)cccc2c1Nc1ccc([N+](=O)[O-])cc1C`: in [2], the inhibition came out at 17%.
Take `CCCC(=O)c1cnc2c(OC)cccc2c1Nc1ccc(O)c(F)c1`: in [7], the inhibition amounted to 40%.
In turn, `CCCC(=O)c1cnc2c(OC)cccc2c1Nc1ccc(O)c(Cl)c1` had an inhibition in [7] of 16%.
Still for that read-out and setting: to `CCCC(=O)c1cnc2c(C)cccc2c1Nc1ccc(Cl)cc1C` belongs 15%.
In the case of `CCCC(=O)c1cnc2c(Oc3cnccn3)cccc2c1Nc1ccccc1C`, the inhibition in vivo at 1 µmol/kg in the assay on Canis familiaris [4] turned out to be 49%. The compound also displayed an IC50 in assay [5] of 2000 nM. In addition, the ED50 in assay [6] came out at 2.9 µmol/kg. This compound had an inhibition in vivo at 4 µmol/kg in the assay with Canis familiaris [3] of 43%.
The like results for `Cc1cc(F)ccc1Nc1c(C(=O)C(C)C)cnc2c(OCCO)cccc12` were, in that order, 66%, 1600 nM, 4.2 µmol/kg and 75%.
With `CCCC(=O)c1cnc2c(C)cccc2c1Nc1ccccc1F`, the inhibition in [8] is 29%; in assay [7], 53%.
In the case of `CCCC(=O)c1cnc2ccc(-c3ccccc3)cc2c1Nc1ccccc1C`, the inhibition entry with Rattus norvegicus [9] is “Insoluble”; in assay [10], 35%.
For the compound `CCCC(=O)c1cnc2c(OC)cccc2c1Nc1c(C)ccc(O)c1C`, the inhibition in vivo at 1 µmol/kg with Canis familiaris [4] came to 36%. In assay [6], this compound registered an ED50 of 5.6 µmol/kg. For the same compound, the inhibition in assay [7] was 35%.
Consider `CCCC(=O)c1cnc2c(C)cccc2c1Nc1cc(OC)ccc1OC`, for which the inhibition in [8] amounted to 28%; in assay [7], 29%.
Turning to `CCCC(=O)c1cnc2c(C3OC3CO)cccc2c1Nc1ccccc1C` (stereo in doubt; 29a), the midpoint of inhibition in assay [11], the IC50, lay at 3100 nM.
On to `CCCC(=O)c1cnc2c(OC)cccc2c1Nc1ccc(CO)cc1`, for which, in assay [7], the inhibition worked out at 38%.
As for `CCCC(=O)c1cnc2c(OC)cccc2c1Nc1ccc(N2CCCC2)cc1C`, the inhibition in assay [8] is 0%; in [7], 5%.
In turn, `CCCC(=O)c1cnc2c(OC)cccc2c1Nc1ccc(OC(C)=O)cc1C` showed an inhibition in assay [2] of 25%. For the same compound, in the assay on Canis familiaris [3], the inhibition in vivo at 4 µmol/kg is 44%.
`CCCC(=O)c1cnc2c(C3CO3)cccc2c1Nc1ccccc1C` (stereo unspecified) showed an inhibition in vivo at 1 µmol/kg with Canis familiaris [4] of 53%. This compound also had an IC50 in [5] of 3000 nM. Also, it took a dose of 3.1 µmol/kg to reach the 50% effect level with Rattus norvegicus [12] (ED50).
`CCCC(=O)c1cnc2c(OC)cccc2c1Nc1cc(C)c(O)c(C)c1`: the IC50 result in assay [13] was “Insoluble”.
As for `CCCC(=O)c1cnc2c(OC)cccc2c1Nc1ccccc1OC`, in the assay with Canis familiaris [4], the inhibition in vivo at 1 µmol/kg is 73%. The same compound returned an IC50 in [5] of 1500 nM. The compound further yielded an ED50 in [6] of 3.56 µmol/kg. For the same compound, in the assay with Canis familiaris [3], the inhibition in vivo at 4 µmol/kg is 18%.
On to `CCCC(=O)c1cnc2c(C)cccc2c1Nc1ccc(Cl)cc1Cl`, for which the inhibition in assay [7] amounted to 31%.
In the case of `CCCC(=O)c1cnc2c(C(=O)O)cccc2c1Nc1ccccc1C`, half-maximal inhibition in assay [5] (IC50) required 5900 nM. Also, the inhibition result in the assay with Rattus norvegicus [9] was “Insoluble”.
In the assay with Canis familiaris [4], `CCCC(=O)c1cnc2c(OC)cccc2c1Nc1c(C)cc(O)cc1C` returned an inhibition in vivo at 1 µmol/kg of 32%. The IC50 in [5] came out at 500 nM. In assay [6], this compound had an ED50 of 6.4 µmol/kg. The inhibition in vivo at 4 µmol/kg with Canis familiaris [3] is 25%.
In [7], `CCCC(=O)c1cnc2c(C)cccc2c1Nc1cc(C)ccc1OC` showed an inhibition of 56%.
In the case of `CCCC(=O)c1cnc2cc(OC)ccc2c1Nc1ccccc1C`, the inhibition in assay [8] came out at 28%; in assay [10] it was 41%.
Turning to `CCCC(=O)c1cnc2c(OC)cccc2c1Nc1ccc(O)c(CN(C)C)c1`, the inhibition in assay [7] is 35%.
In the assay with Canis familiaris [4], `CCCC(=O)c1cnc2c(OC)cccc2c1Nc1ccc(F)cc1C` returned an inhibition in vivo at 1 µmol/kg of 36%. Also, 2300 nM corresponded to half-maximal inhibition in assay [5] (IC50). In assay [6], this compound yielded an ED50 of 3.9 µmol/kg. In the assay on Canis familiaris [3], this compound registered an inhibition in vivo at 4 µmol/kg of 64%.
As to `CCCC(=O)c1cnc2c(OC)cccc2c1Nc1cc(F)cc(F)c1`, the inhibition in [7] stood at 63%.
`COCCOc1cccc2c(Nc3ccccc3C)c(C(=O)C(C)C)cnc12` registered an inhibition in vivo at 1 µmol/kg with Canis familiaris [4] of 65%. Besides, the IC50 in assay [5] stood at 1400 nM. Moreover, in [6], the ED50 was 3.61 µmol/kg. In the assay with Canis familiaris [3], this compound yielded an inhibition in vivo at 4 µmol/kg of 86%.
`CCCC(=O)c1cnc2c(OCCOC)cccc2c1Nc1ccc(F)cc1C` displayed an inhibition in vivo at 1 µmol/kg in the assay on Canis familiaris [4] of 65%. The compound further displayed an IC50 in assay [5] of 3500 nM. Further, in [6], the 50% effect level (ED50) was put at a dose of 2.91 µmol/kg. The inhibition in vivo at 4 µmol/kg in the assay on Canis familiaris [3] worked out at 46%.
`CCCC(=O)c1cnc2c(OC)cccc2c1Nc1cc(F)c(O)c(F)c1` displayed an inhibition in assay [7] of 11%.
In the case of `CCC(=O)c1cnc2c(OCCOC)cccc2c1Nc1ccccc1C`, in the assay with Canis familiaris [4], the inhibition in vivo at 1 µmol/kg was found to be 80%. The IC50 in assay [5] amounted to 780 nM. The compound also returned an ED50 in assay [6] of 1.92 µmol/kg. The same compound returned an inhibition in vivo at 4 µmol/kg in the assay on Canis familiaris [3] of 66%.
The like results for `CCC(=O)c1cnc2c(OCCO)cccc2c1Nc1ccccc1C` were, in that order, 82%, 760 nM, 1.72 µmol/kg and 82%.
As to `CCC(=O)c1cnc2c(OCCOC)cccc2c1Nc1ccc(F)cc1C`, in the assay with Canis familiaris [4], the inhibition in vivo at 1 µmol/kg turned out to be 36%. Besides, the IC50 in assay [5] came to 2000 nM. The Inhibition with Rattus norvegicus [14] was 70%. Moreover, the inhibition in vivo at 4 µmol/kg with Canis familiaris [3] is 94%.
Regarding `CCCC(=O)c1cnc2c(C(C)O)cccc2c1Nc1ccccc1C` (stereo unspecified), in the assay with Canis familiaris [4], the inhibition in vivo at 1 µmol/kg amounted to 46%. This compound also returned an IC50 in assay [5] of 370 nM. The same compound gave an ED50 in assay [6] of 3.69 µmol/kg. In addition, the inhibition in vivo at 4 µmol/kg in the assay with Canis familiaris [3] was 49%.
Turning to `CCCC(=O)c1cnc2c(OC)cccc2c1Nc1ccc(O)cc1C`, in the assay on Canis familiaris [4], the inhibition in vivo at 1 µmol/kg is 76%. In addition, half-maximal inhibition in assay [5] (IC50) was put at 210 nM. This compound came in with an ED50 in assay [6] of 1.98 µmol/kg. The inhibition in vivo at 4 µmol/kg in the assay with Canis familiaris [3] is 46%.
`Cc1ccccc1Nc1c(C(=O)C(C)C)cnc2c(OCCO)cccc12` had an inhibition in vivo at 1 µmol/kg with Canis familiaris [4] of 56%. The same compound returned an IC50 in assay [5] of 990 nM. Moreover, the 50% effect level in assay [6] (ED50) was put at a dose of 2.07 µmol/kg. Besides, in the assay on Canis familiaris [3], the inhibition in vivo at 4 µmol/kg was 54%.

One may read the inhibition as how much of the control response was suppressed. One may read the inhibition in vivo as the percentage by which the read-out fell short of the control. Usually IC50 stands for the concentration that gives 50% inhibition. Broadly, the ED50 is the dose at which the effect has come halfway, by size or by number of responders. What is called Inhibition is how much of the control response was suppressed.
